In brackets after ≈: the same amount, converted by molar mass.
How the values were obtained:
Assay type in all cases: functional
Staphylococcus aureus [1] = assay: Antimicrobial activity against methicillin-resistant Staphylococcus aureus isolate 25a after 24 hrs by agar plate dilution method
How it was run: (§1)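 Clinical MRSA isolates from axilla/nasal swabs, identified by mannitol salt agar, Gram stain and coagulase test. Agar plate dilution with compound series 0.03–128 µg/mL. Inoculum suspended in water to McFarland 0.5. Incubation 24 h at 37 °C. MIC read as the lowest level without white growth spots. Dilution series quality-controlled with S. aureus NCTC 6571.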

Staphylococcus aureus [2] = assay: Bactericidal activity against methicillin-resistant Staphylococcus aureus isolate 1a assessed as reduction in colony counts at 32 ug/ml after 16 hrs by pour plate method (reference value: 12.50 +/- 0.291 log10CFU/ml)
Staphylococcus aureus [3] = assay: Bactericidal activity against methicillin-resistant Staphylococcus aureus isolate 1a assessed as reduction in colony counts at 32 ug/ml after 8 hrs by pour plate method (reference value: 8.30 +/- 0.442 log10CFU/ml)
Staphylococcus aureus [4] = assay: Antimicrobial activity against methicillin-resistant Staphylococcus aureus isolate 27a after 24 hrs by agar plate dilution method in presence of oxacillin (1:1)
How it was run: (§2)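 Test compound and oxacillin mixed 1:1, each at 32 µg/mL in the mixture, then serially diluted into agar plates. Clinical MRSA isolates at McFarland 0.5 in water were spotted onto the plates and incubated 24 h at 37 °C. Growth was read as white spots. NCTC 6571 S. aureus served as the dilution-series control.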

Staphylococcus aureus [5] = assay: Antimicrobial activity against methicillin-resistant Staphylococcus aureus isolate 28a after 24 hrs by agar plate dilution method; how it was run: as §1
Staphylococcus aureus [6] = assay: Antimicrobial activity against methicillin-resistant Staphylococcus aureus isolate 16a after 24 hrs by agar plate dilution method in presence of oxacillin (1:1); how it was run: as §2
Staphylococcus aureus [7] = assay: Antimicrobial activity against methicillin-resistant Staphylococcus aureus isolate 6a after 24 hrs by agar plate dilution method
How it was run: (§3)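 Clinical MRSA isolates, from axilla/nasal swabs and identified by mannitol salt agar, Gram stain and coagulase test. […] Inoculum adjusted to McFarland 0.5 in water. Plates incubated 24 h at 37 °C and scored for growth spots. Dilution series quality-controlled with S. aureus NCTC 6571. Combination lines used a 1:1 mixture with oxacillin.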

Staphylococcus aureus [8] = assay: Antimicrobial activity against methicillin-resistant Staphylococcus aureus isolate 29a after 24 hrs by agar plate dilution method in presence of oxacillin (1:1); how it was run: as §2
Staphylococcus aureus [9] = assay: Bactericidal activity against methicillin-resistant Staphylococcus aureus isolate 1a assessed as reduction in colony counts at 32 ug/ml after 20 hrs by pour plate method in presence of oxacillin (1:1) (reference value: 12.73 +/- 0.223 log10CFU/ml)
Staphylococcus aureus [10] = assay: Antimicrobial activity against methicillin-resistant Staphylococcus aureus isolate 4a after 24 hrs by agar plate dilution method; how it was run: as §1
Staphylococcus aureus [11] = assay: Bactericidal activity against methicillin-resistant Staphylococcus aureus isolate 1a assessed as reduction in colony counts at 32 ug/ml after 12 hrs by pour plate method in presence of oxacillin (1:1) (reference value: 10.12 +/- 0.428 log10CFU/ml)
Staphylococcus aureus [12] = assay: Bactericidal activity against methicillin-resistant Staphylococcus aureus isolate 1a assessed as reduction in colony counts at 32 ug/ml after 24 hrs by pour plate method in presence of oxacillin (1:1) (reference value: 12.64 +/- 0.224 log10CFU/ml)
Staphylococcus aureus [13] = assay: Antimicrobial activity against methicillin-resistant Staphylococcus aureus isolate 30a after 24 hrs by agar plate dilution method in presence of oxacillin (1:1); how it was run: as §2
Staphylococcus aureus [14] = assay: Antimicrobial activity against methicillin-resistant Staphylococcus aureus isolate 26a after 24 hrs by agar plate dilution method; how it was run: as §1
Staphylococcus aureus [15] = assay: Antimicrobial activity against methicillin-resistant Staphylococcus aureus isolate 22a after 24 hrs by agar plate dilution method in presence of oxacillin (1:1); how it was run: as §2
Staphylococcus aureus [16] = assay: Antimicrobial activity against methicillin-resistant Staphylococcus aureus isolate 2a after 24 hrs by agar plate dilution method; how it was run: as §1
Staphylococcus aureus [17] = assay: Antimicrobial activity against methicillin-resistant Staphylococcus aureus isolate 9a after 24 hrs by agar plate dilution method in presence of oxacillin (1:1); how it was run: as §3
Staphylococcus aureus [18] = assay: Antimicrobial activity against methicillin-resistant Staphylococcus aureus isolate 28a after 24 hrs by agar plate dilution method in presence of oxacillin (1:1); how it was run: as §2
Staphylococcus aureus [19] = assay: Antimicrobial activity against methicillin-resistant Staphylococcus aureus isolate 10a after 24 hrs by agar plate dilution method in presence of oxacillin (1:1); how it was run: as §2
Staphylococcus aureus [20] = assay: Antimicrobial activity against methicillin-resistant Staphylococcus aureus isolate 10a after 24 hrs by agar plate dilution method; how it was run: as §1
Staphylococcus aureus [21] = assay: Antimicrobial activity against methicillin-resistant Staphylococcus aureus isolate 7a after 24 hrs by agar plate dilution method in presence of oxacillin (1:1); how it was run: as §3
Staphylococcus aureus [22] = assay: Antimicrobial activity against methicillin-resistant Staphylococcus aureus isolate 23a after 24 hrs by agar plate dilution method; how it was run: as §1
Staphylococcus aureus [23] = assay: Antimicrobial activity against methicillin-resistant Staphylococcus aureus isolate 20a after 24 hrs by agar plate dilution method; how it was run: as §1
Staphylococcus aureus [24] = assay: Antimicrobial activity against methicillin-resistant Staphylococcus aureus isolate 24a after 24 hrs by agar plate dilution method in presence of oxacillin (1:1); how it was run: as §2
Staphylococcus aureus [25] = assay: Antimicrobial activity against methicillin-resistant Staphylococcus aureus isolate 9a after 24 hrs by agar plate dilution method; how it was run: as §3
Staphylococcus aureus [26] = assay: Antimicrobial activity against methicillin-resistant Staphylococcus aureus isolate 12a after 24 hrs by agar plate dilution method; how it was run: as §1
Staphylococcus aureus [27] = assay: Bactericidal activity against methicillin-resistant Staphylococcus aureus isolate 1a assessed as reduction in colony counts at 32 ug/ml after 12 hrs by pour plate method (reference value: 10.12 +/- 0.428 log10CFU/ml)
Staphylococcus aureus [28] = assay: Antimicrobial activity against methicillin-resistant Staphylococcus aureus isolate 7a after 24 hrs by agar plate dilution method; how it was run: as §3
Staphylococcus aureus [29] = assay: Bactericidal activity against methicillin-resistant Staphylococcus aureus isolate 1a assessed as reduction in colony counts at 32 ug/ml after 8 hrs by pour plate method in presence of oxacillin (1:1) (reference value: 8.30 +/- 0.442 log10CFU/ml)
Staphylococcus aureus [30] = assay: Antimicrobial activity against methicillin-resistant Staphylococcus aureus isolate 14a after 24 hrs by agar plate dilution method; how it was run: as §1
Staphylococcus aureus [31] = assay: Bactericidal activity against methicillin-resistant Staphylococcus aureus isolate 1a assessed as reduction in colony counts at 32 ug/ml after 4 hrs by pour plate method in presence of oxacillin (1:1) (reference value: 6.14 +/- 0.456 log10CFU/ml)
Staphylococcus aureus [32] = assay: Antimicrobial activity against methicillin-resistant Staphylococcus aureus isolate 6a after 24 hrs by agar plate dilution method in presence of oxacillin (1:1); how it was run: as §3
Staphylococcus aureus [33] = assay: Antimicrobial activity against methicillin-resistant Staphylococcus aureus isolate 29a after 24 hrs by agar plate dilution method; how it was run: as §1

## Cc1ncc([N+](=O)[O-])n1CCn1cc(COc2c(Cl)cccc2Cl)nn1
Staphylococcus aureus [1]
  MIC: 64 µg/mL (≈ 161 µM)
Staphylococcus aureus [2]
  Activity: 5.53 log10CFU/ml
Staphylococcus aureus [3]
  Activity: 6.05 log10CFU/ml
Staphylococcus aureus [4]
  MIC: 4 µg/mL
Staphylococcus aureus [5]
  MIC: 128 µg/mL (≈ 322 µM)
Staphylococcus aureus [6]
  MIC: 2 µg/mL
Staphylococcus aureus [7]
  MIC: 4 µg/mL (≈ 10.1 µM)
Staphylococcus aureus [8]
  MIC: 4 µg/mL
Staphylococcus aureus [9]
  Activity: 5.26 log10CFU/ml
Staphylococcus aureus [10]
  MIC: 4 µg/mL (≈ 10.1 µM)
Staphylococcus aureus [11]
  Activity: 5.91 log10CFU/ml
Staphylococcus aureus [12]
  Activity: 5.6 log10CFU/ml
Staphylococcus aureus [13]
  MIC: 8 µg/mL
Staphylococcus aureus [14]
  MIC: 64 µg/mL (≈ 161 µM)
Staphylococcus aureus [15]
  MIC: 4 µg/mL
Staphylococcus aureus [16]
  MIC: 4 µg/mL (≈ 10.1 µM)
Staphylococcus aureus [17]
  MIC: 2 µg/mL
Staphylococcus aureus [18]
  MIC: 1 µg/mL
Staphylococcus aureus [19]
  MIC: 2 µg/mL
Staphylococcus aureus [20]
  MIC: > 128 µg/mL
Staphylococcus aureus [21]
  MIC: 1 µg/mL
Staphylococcus aureus [22]
  MIC: > 128 µg/mL
Staphylococcus aureus [23]
  MIC: > 128 µg/mL
Staphylococcus aureus [24]
  MIC: 4 µg/mL
Staphylococcus aureus [25]
  MIC: 8 µg/mL (≈ 20.1 µM)
Staphylococcus aureus [26]
  MIC: 32 µg/mL (≈ 80.6 µM)
Staphylococcus aureus [27]
  Activity: 5.96 log10CFU/ml
Staphylococcus aureus [28]
  MIC: 4 µg/mL (≈ 10.1 µM)
Staphylococcus aureus [29]
  Activity: 5.85 log10CFU/ml
Staphylococcus aureus [30]
  MIC: > 128 µg/mL
Staphylococcus aureus [31]
  Activity: 5.5 log10CFU/ml
Staphylococcus aureus [32]
  MIC: 1 µg/mL
Staphylococcus aureus [33]
  MIC: 128 µg/mL (≈ 322 µM)
